A short description of data set [1]: Selectivity ratio of IC50 for human HepG2 cells to IC50 for chloroquine-sensitive Plasmodium falciparum 3D7A. As to conditions: HepG2 cells versus Plasmodium falciparum 3D7A.
Data set [2] concerns Plasmodium falciparum. Put plainly: Antimalarial activity against chloroquine-resistant Plasmodium falciparum W2 infected in type A rhesus-positive human erythrocytes assessed as [3H]hypoxanthine incorporation after 48 hrs by scintillation counting. The class given is functional, organism-based. The method in brief: (§1)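 Modified semiautomated microdilution: compounds dissolved in DMSO, diluted in RPMI 1640 with 10% v/v human plasma, serial 1:2 dilutions in triplicate. Infected erythrocytes at 3% hematocrit, 0.25−0.55% parasitemia. [3H]hypoxanthine at 12.5−16 μCi/mL final. Incubated 48 h, 37 °C, in 5% O2/3% CO2/92% N2. Harvested on fiberglass strips, scintillation counted. IC50 by nonlinear regression of concentration−response curves.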

For data set [3], the system named is Plasmodium falciparum. As to the kind of experiment: Ratio of IC50 for azithromycin to compound IC50 for chloroquine-sensitive Plasmodium falciparum 3D7A infected in type A rhesus-positive human erythrocytes assessed as [3H]hypoxanthine incorporation after 48 hrs by scintillation counting. The class given is functional.
The subject of another data set is Streptococcus pneumoniae. As to the kind of experiment: Antibacterial activity against Streptococcus pneumoniae isolate SP030 by broth microdilution method. The format is functional. The method in brief:
(§2)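 Standard broth microdilution MIC against macrolide-sensitive strains. For streptococci, 5% horse serum replaced lysed horse blood in the broth, and inocula were grown on Columbia agar with 5% sheep blood. S. aureus was grown on Mueller–Hinton agar.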
For orientation: Broth dilution looks for growth in wells or tubes with falling amounts of substance.

Data set [4] can be described thus: Selectivity ratio of IC50 for human HepG2 cells to IC50 for chloroquine-sensitive Plasmodium falciparum 3D7A. The format is ADME, cell-based. As to conditions: HepG2 cells versus Plasmodium falciparum 3D7A, read-out: Ratio IC50. The method in brief:
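Selectivity is the HepG2 IC50 divided by the P. falciparum IC50. For HepG2, 50000 cells per well in RPMI 1640 with 10% FBS were exposed to 1:2 serial dilutions for 24 h at 37 °C, 5% CO2. MTS was added for 2 h and absorbance read at 490 nm. Parasite IC50 came from the 48 h [3H]hypoxanthine assay.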

Data set [5] can be described thus: Aqueous solubility of the compound at pH 4. The class given is physicochemical.
The test system of a further data set is Staphylococcus aureus. Put plainly: Antibacterial activity against Staphylococcus aureus ATCC 13709 by broth microdilution method. The format is functional. The method in brief:
as §2

Data set [6] relates to Plasmodium falciparum. Put plainly: Antimalarial activity against chloroquine-sensitive Plasmodium falciparum 3D7A infected in type A rhesus-positive human erythrocytes assessed as [3H]hypoxanthine incorporation after 48 hrs by scintillation counting. The format is functional, organism-based. Put shortly:
as §1

For data set [7], the system named is Plasmodium falciparum. Put plainly: Ratio of IC50 for azithromycin to compound IC50 for chloroquine-resistant Plasmodium falciparum W2 infected in type A rhesus-positive human erythrocytes assessed as [3H]hypoxanthine incorporation after 48 hrs by scintillation counting. The class given is functional.
The subject of the next data set is Streptococcus pyogenes. As to the kind of experiment: Antibacterial activity against Streptococcus pyogenes isolate 3565 by broth microdilution method. The class given is functional. The method in brief:
as §2

In another data set the test system is HepG2. As to the kind of experiment: Cytotoxicity against human HepG2 cells after 24 hrs by MTS assay. The class given is cell-based. To be noted: HepG2, 24 h. The method in brief: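 Hep G2 cells were kept in RPMI 1640 with 10% FBS at 37 °C and 5% CO2. Wells held 50000 cells and received 1:2 serial dilutions of compound (DMSO stock diluted in medium) for 24 h. MTS reagent was then added for 2 h, absorbance was read at 490 nm, and IC50 was taken from response curves.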

Molecules are shown by their SMILES. In brackets after ≈: the same amount, converted by molar mass.

Broadly, the IC50 is the point on the concentration scale where inhibition reaches its midpoint. A word on the MIC: it is the lowest concentration found to suppress growth. As a reminder, the solubility is the concentration that dissolves in the medium under given conditions. The low end stands for a poorly soluble substance, the high end for a readily soluble substance. Take `CC[C@H]1OC(=O)[C@H](C)[C@@H](O)[C@H](C)[C@@H](O[C@@H]2O[C@H](C)C[C@H](N(C)C)[C@H]2OCCCNC(=O)CCCNc2ccnc3cc(Cl)ccc23)[C@](C)(O)C[C@@H](C)CN(C)[C@H](C)[C@@H](O)[C@]1(C)O`: the selectivity ratio in data set [1] and in [4] was 132 each time. Besides, the IC50 with Plasmodium falciparum [2] came out at 224 nM; in the data set on Plasmodium falciparum [6], 402 nM; with HepG2, 75000 nM. Further, the “Ratio IC50” value with Plasmodium falciparum [3] and in the data set on Plasmodium falciparum [7] was 3 each time. Besides, the MIC against Streptococcus pneumoniae, in the data set with Staphylococcus aureus and in the data set with Streptococcus pyogenes was greater than 64 µg/mL each time. For the same molecule, in [5], the solubility is greater than 10000 µg/mL.
Take `CC[C@H]1OC(=O)[C@H](C)[C@@H](O[C@H]2C[C@@](C)(OC)[C@@H](O)[C@H](C)O2)[C@H](C)[C@@H](O[C@@H]2O[C@H](C)C[C@H](N(C)C)[C@H]2OCCCN(C)Cc2ccnc3ccccc23)[C@](C)(O)C[C@@H](C)CN(C)[C@H](C)[C@@H](O)[C@]1(C)O`: the selectivity ratio in data set [1] and in data set [4] was 132 each time. Moreover, the figures for the IC50 with Plasmodium falciparum [2], in the data set on Plasmodium falciparum [6] and in the data set on HepG2 were 49 nM, 248 nM and 45000 nM, respectively. Moreover, the “Ratio IC50” value with Plasmodium falciparum [3] and in the data set with Plasmodium falciparum [7] was 3 in each case. Also, the MIC in the data set with Streptococcus pneumoniae, in the data set with Staphylococcus aureus and against Streptococcus pyogenes was greater than 64 µg/mL each time. In [5], this molecule had a solubility greater than 10000 µg/mL.
Regarding `CC[C@H]1OC(=O)[C@H](C)[C@@H](O[C@H]2C[C@@](C)(OC)[C@@H](O)[C@H](C)O2)[C@H](C)[C@@H](O[C@@H]2O[C@H](C)C[C@H](N(C)C)[C@H]2OCCCN(C)Cc2cnc3ccccc3c2)[C@](C)(O)C[C@@H](C)CN(C)[C@H](C)[C@@H](O)[C@]1(C)O`, the selectivity ratio in data set [1] and in [4] was 49 in each case. The IC50 in the data set on Plasmodium falciparum [2] amounted to 47 nM; in the data set on Plasmodium falciparum [6] it was 466 nM; in the data set on HepG2 it was 23000 nM. Moreover, the “Ratio IC50” value in the data set on Plasmodium falciparum [3] and in the data set on Plasmodium falciparum [7] was 3 in each case. Besides, the MIC against Streptococcus pneumoniae, with Staphylococcus aureus and in the data set on Streptococcus pyogenes was greater than 64 µg/mL each time. The solubility in [5] is greater than 10000 µg/mL.
Regarding `CC[C@H]1OC(=O)[C@H](C)[C@@H](O[C@H]2C[C@@](C)(OC)[C@@H](O)[C@H](C)O2)[C@H](C)[C@@H](O[C@@H]2O[C@H](C)C[C@H](N(C)C)[C@H]2OCCCNc2ccnc3ccccc23)[C@](C)(O)C[C@@H](C)CN(C)[C@H](C)[C@@H](O)[C@]1(C)O`, the selectivity ratio in [1] and in data set [4] was 132 each time. The IC50 came out at 35 nM in the data set on Plasmodium falciparum [2], 64 nM in the data set on Plasmodium falciparum [6] and 80000 nM in the data set on HepG2. Moreover, the “Ratio IC50” value in the data set on Plasmodium falciparum [3] and in the data set on Plasmodium falciparum [7] was 3 in each case. In addition, the figures for the minimal inhibitory concentration (MIC) in the data set with Streptococcus pneumoniae, with Staphylococcus aureus and in the data set with Streptococcus pyogenes were 32 µg/mL (≈ 34.3 µM), 16 µg/mL (≈ 17.1 µM) and 32 µg/mL (≈ 34.3 µM), respectively. Moreover, the solubility in data set [5] is greater than 10000 µg/mL.
As to `CC[C@H]1OC(=O)[C@H](C)[C@@H](O)[C@H](C)[C@@H](O[C@@H]2O[C@H](C)C[C@H](N(C)C)[C@H]2OCCCNc2ccnc3cc(Cl)ccc23)[C@](C)(O)C[C@@H](C)CN(C)[C@H](C)[C@@H](O)[C@]1(C)O`, the selectivity ratio in data set [1] and in data set [4] was 132 throughout. In addition, the values for the IC50 in the data set on Plasmodium falciparum [2], in the data set on Plasmodium falciparum [6] and in the data set with HepG2 were 25 nM, 37 nM and 83000 nM, respectively. For the same molecule, the “Ratio IC50” value in the data set on Plasmodium falciparum [3] and in the data set with Plasmodium falciparum [7] was 3 throughout. Also, the minimum inhibitory concentration (MIC) in the data set on Streptococcus pneumoniae, with Staphylococcus aureus and with Streptococcus pyogenes was greater than 64 µg/mL in each case. For the same molecule, the solubility in data set [5] was greater than 10000 µg/mL.
Take `CC[C@H]1OC(=O)[C@H](C)[C@@H](O[C@H]2C[C@@](C)(OC)[C@@H](O)[C@H](C)O2)[C@H](C)[C@@H](O[C@@H]2O[C@H](C)C[C@H](N(C)C)[C@H]2OCCCNC(=O)CNc2ccnc3ccccc23)[C@](C)(O)C[C@@H](C)CN(C)[C@H](C)[C@@H](O)[C@]1(C)O`: the selectivity ratio in data set [1] and in [4] was 132 each time. Further, the results for the IC50 in the data set on Plasmodium falciparum [2], with Plasmodium falciparum [6] and with HepG2 were 68 nM, 119 nM and greater than 100000 nM, respectively. Besides, the “Ratio IC50” value with Plasmodium falciparum [3] and with Plasmodium falciparum [7] was 3 in each case. For the same molecule, the MIC in the data set with Streptococcus pneumoniae, against Staphylococcus aureus and against Streptococcus pyogenes was greater than 64 µg/mL throughout. In [5], this molecule gave a solubility greater than 10000 µg/mL.
On to `CC[C@H]1OC(=O)[C@H](C)[C@@H](O[C@H]2C[C@@](C)(OC)[C@@H](O)[C@H](C)O2)[C@H](C)[C@@H](O[C@@H]2O[C@H](C)C[C@H](N(C)C)[C@H]2OCCCNCc2cnc3ccccc3c2)[C@](C)(O)C[C@@H](C)CN(C)[C@H](C)[C@@H](O)[C@]1(C)O`, for which the selectivity ratio in data set [1] and in [4] was 88 throughout. Moreover, the results for the IC50 in the data set with Plasmodium falciparum [2], with Plasmodium falciparum [6] and in the data set on HepG2 were 46 nM, 228 nM and 20000 nM, respectively. In addition, the “Ratio IC50” value with Plasmodium falciparum [3] and in the data set with Plasmodium falciparum [7] was 3 each time. For the same molecule, the MIC with Streptococcus pneumoniae, against Staphylococcus aureus and in the data set on Streptococcus pyogenes was greater than 64 µg/mL in each case. For the same molecule, the solubility in [5] was greater than 10000 µg/mL.
For the molecule `CC[C@H]1OC(=O)[C@H](C)[C@@H](O[C@H]2C[C@@](C)(OC)[C@@H](O)[C@H](C)O2)[C@H](C)[C@@H](O[C@@H]2O[C@H](C)C[C@H](N(C)C)[C@H]2OCCCNC(=O)CNc2ccnc3cc(Cl)ccc23)[C@](C)(O)C[C@@H](C)CN(C)[C@H](C)[C@@H](O)[C@]1(C)O`, the selectivity ratio in data set [1] and in [4] was 132 in each case. Moreover, the IC50 amounted to 9 nM in the data set on Plasmodium falciparum [2], 14 nM with Plasmodium falciparum [6] and 28000 nM in the data set on HepG2. Also, the “Ratio IC50” value in the data set with Plasmodium falciparum [3] and with Plasmodium falciparum [7] was 3 in each case. Moreover, the MIC against Streptococcus pneumoniae, in the data set with Staphylococcus aureus and against Streptococcus pyogenes was greater than 64 µg/mL each time. Further, the solubility in data set [5] is greater than 10000 µg/mL.

The values are drawn from ChEMBL document CHEMBL2040808, “Design, synthesis, and in vitro activity of novel 2'-O-substituted 15-membered azalides” (J Med Chem, 2012).
